This note sets out measurements from ChEMBL document CHEMBL4811275, “Iodinated 1,2-diacylhydrazines, benzohydrazide-hydrazones and their analogues as dual antimicrobial and cytotoxic agents” (Bioorg Med Chem, 2021).

A word on the IC50: it is the midpoint of a concentration-inhibition curve. As usually defined, the MIC is the least concentration at which growth counts as inhibited.

Molecules are shown by their SMILES. Values after ≈ are worked out from the molar mass of the structure shown.

Experiment [1] relates to HK-2. Description: Cytotoxicity against human HK-2 cells assessed as reduction in cell viability incubated for 24 hrs by cell-titer 96 aqueous one solution cell proliferation assay. The settings on record: HK-2, 24 h. It is filed as cell-based.
In experiment [2] the test system is Trichophyton interdigitale. Description: Antifungal activity against Trichophyton interdigitale ATCC 9533 assessed as reduction in fungal growth incubated for 72 hrs by broth microdilution method. It is filed as functional. The method in brief:
(§1)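 Broth microdilution per EUCAST (yeasts and moulds), modified: twofold dilutions from DMSO (final ≤1% v/v) in RPMI-1640 with L-glutamine, 2% glucose, MOPS-buffered pH 7.0; scale from 0.49 µM. Static, dark, humidified, 35 ± 2 °C for 24 and 48 h (Trichophyton interdigitale 72 and 120 h). MIC = complete visible inhibition by eye; duplicates within one dilution step.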

The test system of experiment [3] is Staphylococcus aureus. Description: Antibacterial activity against Staphylococcus aureus ATCC 29213 assessed as reduction in bacterial growth incubated for 24 hrs by broth microdilution method. In kind it is functional. In a few lines:
(§2)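 Cation-adjusted Mueller-Hinton broth microdilution per EUCAST, modified; compounds from DMSO stocks, final DMSO ≤1% v/v; scale starting from 0.49 µM. Static incubation at 35 ± 2 °C, dark, humidified, read at 24 and 48 h. MIC = lowest concentration with no visible growth by eye; duplicates, parallel readings within one dilution step; growth and medium/DMSO controls included.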
(In general: Dilution methods test growth across graded concentrations, often in twofold steps.)

The test system of experiment [4] is HepG2. Description: Antiproliferative activity against human HepG2 cells assessed as increase in caspase 3/7 level at 100 uM incubated for 24 hrs by Caspase-glo reagent based microplate reader analysis relative to control. In kind it is functional. The method in brief: (§3)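 HepG2 cells seeded at 15 000/well, compounds diluted in complete MEM, 24 h at 37 °C, 5% CO2; untreated vehicle controls. Caspase-Glo 3/7 reagent added, shaken 350 rpm at room temperature 60 min in dark, luminescence read. Expressed as fold of untreated control; triplicate wells, mean ± SD with n = 6.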

The test system of experiment [5] is Pichia kudriavzevii. The experiment in a line: Antifungal activity against Candida krusei ATCC 6258 assessed as reduction in fungal growth incubated for 24 hrs by broth microdilution method. In kind it is functional. The method in brief:
as §1

Experiment [6] concerns Staphylococcus aureus. Description: Antibacterial activity against Staphylococcus aureus ATCC 29213 assessed as reduction in bacterial growth incubated for 48 hrs by broth microdilution method. It is filed as functional. In a few lines:
as §2

Experiment [7] deals with Lichtheimia corymbifera. The experiment in a line: Antifungal activity against Lichtheimia corymbifera CCM 8077 assessed as reduction in fungal growth incubated for 48 hrs by broth microdilution method. In kind it is functional. In a few lines:
as §1

In experiment [8] the test system is Staphylococcus epidermidis. The experiment in a line: Antibacterial activity against Staphylococcus epidermidis ATCC 12228 assessed as reduction in bacterial growth incubated for 48 hrs by broth microdilution method. In kind it is functional. In a few lines: as §2
Experiment [9] concerns Staphylococcus epidermidis. The experiment in a line: Antibacterial activity against Staphylococcus epidermidis ATCC 12228 assessed as reduction in bacterial growth incubated for 24 hrs by broth microdilution method. In kind it is functional. In a few lines: as §2
The subject of experiment [10] is Candida parapsilosis. Description: Antifungal activity against Candida parapsilosis ATCC 22019 assessed as reduction in fungal growth incubated for 48 hrs by broth microdilution method. In kind it is functional. To be noted: Lodderomyces parapsilosis. In a few lines:
as §1

Experiment [11] concerns Trichophyton interdigitale. Description: Antifungal activity against Trichophyton interdigitale ATCC 9533 assessed as reduction in fungal growth incubated for 120 hrs by broth microdilution method. It is filed as functional. The method in brief: as §1
Experiment [12] relates to HepG2. The experiment in a line: Antiproliferative activity against human HepG2 cells assessed as increase in caspase 3/7 level at 1 uM incubated for 24 hrs by Caspase-glo reagent based microplate reader analysis relative to control. In kind it is functional. The method in brief: as §3
Experiment [13] has as its system Enterococcus faecalis. Description: Antibacterial activity against Enterococcus faecalis ATCC 29212 assessed as reduction in bacterial growth incubated for 24 hrs by broth microdilution method. In kind it is functional. In a few lines: as §2
Experiment [14] deals with Pichia kudriavzevii. The experiment in a line: Antifungal activity against Candida krusei ATCC 6258 assessed as reduction in fungal growth incubated for 48 hrs by broth microdilution method. It is filed as functional. In a few lines: as §1
Experiment [15] deals with HepG2. Description: Cytotoxicity against human HepG2 cells assessed as reduction in cell viability incubated for 24 hrs by cell-titer 96 aqueous one solution cell proliferation assay. It is filed as functional, cell-based. The settings on record: HepG2, 24 h.
Experiment [16] concerns Escherichia coli. Description: Antibacterial activity against Escherichia coli ATCC 25922 assessed as reduction in bacterial growth incubated for 24 hrs by broth microdilution method. In kind it is functional. The method in brief: as §2
For experiment [17], the system named is Enterococcus faecalis. Description: Antibacterial activity against Enterococcus faecalis ATCC 29212 assessed as reduction in bacterial growth incubated for 48 hrs by broth microdilution method. In kind it is functional. In a few lines:
as §2

In experiment [18] the test system is Candida parapsilosis. The experiment in a line: Antifungal activity against Candida parapsilosis ATCC 22019 assessed as reduction in fungal growth incubated for 24 hrs by broth microdilution method. In kind it is functional. The settings on record: Lodderomyces parapsilosis. In a few lines:
as §1

In experiment [19] the test system is Candida albicans. The experiment in a line: Antifungal activity against Candida albicans ATCC 24443 assessed as reduction in fungal growth incubated for 24 hrs by broth microdilution method. It is filed as functional. In a few lines: as §1
Experiment [20] concerns Lichtheimia corymbifera. The experiment in a line: Antifungal activity against Lichtheimia corymbifera CCM 8077 assessed as reduction in fungal growth incubated for 24 hrs by broth microdilution method. In kind it is functional. The method in brief:
as §1

Experiment [21] relates to Escherichia coli. The experiment in a line: Antibacterial activity against Escherichia coli ATCC 25922 assessed as reduction in bacterial growth incubated for 48 hrs by broth microdilution method. In kind it is functional. In a few lines:
as §2

The test system of experiment [22] is Staphylococcus aureus. The experiment in a line: Antibacterial activity against methicillin-resistant Staphylococcus aureus ATCC 43300 assessed as reduction in bacterial growth incubated for 24 hrs by broth microdilution method. It is filed as functional. In a few lines:
(§4)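 EUCAST-based broth microdilution in cation-adjusted Mueller-Hinton broth. DMSO stocks, final DMSO ≤1% v/v, concentration scale starting from 0.49 µM. Static incubation at 35 ± 2 °C, dark and humidified. Run in duplicate, accepted only if parallel MICs differ by at most one dilution step. MIC is the lowest concentration with no visible growth by naked eye.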

In experiment [23] the test system is Candida albicans. Description: Antifungal activity against Candida albicans ATCC 24443 assessed as reduction in fungal growth incubated for 48 hrs by broth microdilution method. It is filed as functional. The method in brief:
as §1

The test system of experiment [24] is Staphylococcus aureus. The experiment in a line: Antibacterial activity against methicillin-resistant Staphylococcus aureus ATCC 43300 assessed as reduction in bacterial growth incubated for 48 hrs by broth microdilution method. It is filed as functional. The method in brief:
as §4

Experiment [25] in a line: Therapeutic index, ratio of IC50 for cytotoxicity against human HepG2 cells to MIC for antifungal activity against Candida albicans ATCC 24443.
Experiment [26] concerns Lichtheimia corymbifera. Description: Antifungal activity against Lichtheimia corymbifera CCM 8077 assessed as reduction in fungal growth incubated for 24 hrs by broth microdilution method based spectrophotometric analysis. In kind it is functional.
The subject of experiment [27] is Candida parapsilosis. The experiment in a line: Antifungal activity against Candida parapsilosis ATCC 22019 assessed as reduction in fungal growth incubated for 48 hrs by broth microdilution method based spectrophotometric analysis. In kind it is functional. The settings on record: Lodderomyces parapsilosis.
In experiment [28] the test system is Pichia kudriavzevii. The experiment in a line: Antifungal activity against Candida krusei ATCC 6258 assessed as reduction in fungal growth incubated for 48 hrs by broth microdilution method based spectrophotometric analysis. It is filed as functional.
The subject of experiment [29] is Lichtheimia corymbifera. The experiment in a line: Antifungal activity against Lichtheimia corymbifera CCM 8077 assessed as reduction in fungal growth incubated for 48 hrs by broth microdilution method based spectrophotometric analysis. In kind it is functional.
Experiment [30] concerns Candida albicans. The experiment in a line: Antifungal activity against Candida albicans ATCC 24443 assessed as reduction in fungal growth incubated for 48 hrs by broth microdilution method based spectrophotometric analysis. In kind it is functional.
In experiment [31] the test system is Trichophyton interdigitale. The experiment in a line: Antifungal activity against Trichophyton interdigitale ATCC 9533 assessed as reduction in fungal growth incubated for 72 hrs by broth microdilution method based spectrophotometric analysis. In kind it is functional.
The test system of experiment [32] is Pichia kudriavzevii. Description: Antifungal activity against Candida krusei ATCC 6258 assessed as reduction in fungal growth incubated for 24 hrs by broth microdilution method based spectrophotometric analysis. It is filed as functional.
Experiment [33] concerns Candida albicans. The experiment in a line: Antifungal activity against Candida albicans ATCC 24443 assessed as reduction in fungal growth incubated for 24 hrs by broth microdilution method based spectrophotometric analysis. In kind it is functional.
Experiment [34] relates to Trichophyton interdigitale. Description: Antifungal activity against Trichophyton interdigitale ATCC 9533 assessed as reduction in fungal growth incubated for 120 hrs by broth microdilution method based spectrophotometric analysis. It is filed as functional.
Experiment [35] has as its system Candida parapsilosis. Description: Antifungal activity against Candida parapsilosis ATCC 22019 assessed as reduction in fungal growth incubated for 24 hrs by broth microdilution method based spectrophotometric analysis. In kind it is functional. The settings on record: Lodderomyces parapsilosis.

On to `O=C(N/N=C/c1cc(I)cc(I)c1O)c1ccc(F)cc1`, for which the values for the IC50 in experiment [1] and in [15] were 55.6 µM and 12.1 µM, respectively. For the same molecule, the MIC turned out to be 15.6 µM (≈ 7.97 µg/mL) in experiment [2]; 15.6 µM (≈ 7.97 µg/mL) in [3]; 125 µM (≈ 63.8 µg/mL) in experiment [5]; 31.2 µM (≈ 15.9 µg/mL) in experiment [6]; 125 µM (≈ 63.8 µg/mL) in [7]; 31.2 µM (≈ 15.9 µg/mL) in [8]. The MIC is 31.2 µM (≈ 15.9 µg/mL) in experiment [9]; 125 µM (≈ 63.8 µg/mL) in experiment [10]; 62.5 µM (≈ 31.9 µg/mL) in experiment [11]; 31.2 µM (≈ 15.9 µg/mL) in experiment [13]; 125 µM (≈ 63.8 µg/mL) in experiment [14]; over 500 µM in experiment [16]. The MIC in experiment [17] was 62.5 µM (≈ 31.9 µg/mL); in experiment [18], 62.5 µM (≈ 31.9 µg/mL); in [19], 62.5 µM (≈ 31.9 µg/mL); in experiment [20] it was 125 µM (≈ 63.8 µg/mL); in [21] it was over 500 µM; in experiment [22], 15.6 µM (≈ 7.97 µg/mL). Also, the figures for the MIC in experiment [23] and in [24] were 125 µM (≈ 63.8 µg/mL) and 31.2 µM (≈ 15.9 µg/mL), respectively. Further, the fold change (FC) in experiment [4] was found to be 1.33; in experiment [12], 1.36.

As for `O=C(N/N=C/c1cc(I)cc(I)c1O)c1ccc([N+](=O)[O-])cc1`, the results for the 50% inhibitory concentration (IC50) in experiment [1] and in [15] were 26.8 µM and 24.7 µM, respectively. Moreover, the minimal inhibitory concentration (MIC) in experiment [2] amounted to 3.9 µM (≈ 2.09 µg/mL); in [3], 31.2 µM (≈ 16.8 µg/mL); in experiment [5], 62.5 µM (≈ 33.6 µg/mL); in [6] it was 62.5 µM (≈ 33.6 µg/mL); in experiment [7] it was 62.5 µM (≈ 33.6 µg/mL); in experiment [8] it was 62.5 µM (≈ 33.6 µg/mL). The MIC is 31.2 µM (≈ 16.8 µg/mL) in experiment [9]; over 125 µM in experiment [10]; 15.6 µM (≈ 8.39 µg/mL) in [11]; 62.5 µM (≈ 33.6 µg/mL) in experiment [13]; over 125 µM in experiment [14]; over 125 µM in [16]. Also, the MIC in experiment [17] is 125 µM (≈ 67.1 µg/mL); in experiment [18] it was over 125 µM; in experiment [19] it was 1.95 µM (≈ 1.05 µg/mL); in experiment [20] it was 31.2 µM (≈ 16.8 µg/mL); in experiment [21], over 125 µM; in [22] it was 31.2 µM (≈ 16.8 µg/mL). In addition, the results for the minimal inhibitory concentration (MIC) in experiment [23] and in experiment [24] were 7.81 µM (≈ 4.19 µg/mL) and 62.5 µM (≈ 33.6 µg/mL), respectively. Also, the Ratio in experiment [25] came to 13.1.

`OC(Cn1cncn1)(Cn1cncn1)c1ccc(F)cc1F` [FLUCONAZOLE]: the minimum inhibitory concentration (MIC) was over 104 µM in experiment [26]; 3.3 µM (≈ 1.01 µg/mL) in experiment [27]; over 104 µM in experiment [28]; over 104 µM in experiment [29]; 6.5 µM (≈ 1.99 µg/mL) in experiment [30]; 52.2 µM (≈ 16 µg/mL) in [31]. In addition, the MIC in [32] was over 104 µM; in experiment [33] it was 6.5 µM (≈ 1.99 µg/mL); in experiment [34], 52.2 µM (≈ 16 µg/mL); in experiment [35], 3.3 µM (≈ 1.01 µg/mL).
